Screens: PubChem, several laboratories
Bfl-1 A1 inh: inhibitors of the anti-apoptotic protein A1, read as caspase activation; MEF A1-2A-BIM cells, Caspase-Glo 3/7 luminescence, 3 h; percent of clofoctol response, vehicle zero; caspase activation, % (test concentration not listed); 0.066% of 330,000 active; AID 2462;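 active means over half of replicate activation scores above 10%, or exactly half above 10 with the replicate mean above 10; inconclusive means replicate mean below 10 yet half the replicates above 10; inactive means over half of replicates below 10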
Rce1 inh: inhibitors of yeast Ras-converting enzyme; yeast membranes, quenched prenylated peptide cleavage fluorescence; calls only; 0.27% of 290,000 active; AID 2563;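 active means fall in fluorescence gain of 50% or more versus controls, with final raw signal at or below 3038400; inconclusive means same 50% fall but final raw signal above 3038400; inactive means fall in fluorescence gain under 50%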;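 further: plate controls were neutral control wells for no effect and wells lacking membranes for full effect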
Target sequence (Q03530 whole entry, looked up): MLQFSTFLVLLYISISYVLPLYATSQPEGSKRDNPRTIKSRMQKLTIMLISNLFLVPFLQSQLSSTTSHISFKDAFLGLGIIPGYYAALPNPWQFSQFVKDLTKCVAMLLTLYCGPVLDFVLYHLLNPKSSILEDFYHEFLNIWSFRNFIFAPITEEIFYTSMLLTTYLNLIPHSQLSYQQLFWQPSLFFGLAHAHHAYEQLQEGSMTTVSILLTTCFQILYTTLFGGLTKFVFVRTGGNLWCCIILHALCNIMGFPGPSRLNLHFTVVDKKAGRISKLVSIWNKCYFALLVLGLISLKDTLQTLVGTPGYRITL
procasp7 counter: activates human procaspase-7, counter-screen for procaspase-3 activators; P55210; AID 463210; activation, % at 8.5 µM; recombinant procaspase-7, Ac-DEVD-pNA absorbance 405 nm; D23A/D198A/D206A triple mutant, cannot self-cleave; scale: DMSO 0, 5 µM enzyme 100; 0.093% of 330,000 active;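 active means percent activation above the screen-wide mean plus 3 SD, cut at about 25% in these data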
Target sequence (P55210 whole entry D23A/D198A/D206A): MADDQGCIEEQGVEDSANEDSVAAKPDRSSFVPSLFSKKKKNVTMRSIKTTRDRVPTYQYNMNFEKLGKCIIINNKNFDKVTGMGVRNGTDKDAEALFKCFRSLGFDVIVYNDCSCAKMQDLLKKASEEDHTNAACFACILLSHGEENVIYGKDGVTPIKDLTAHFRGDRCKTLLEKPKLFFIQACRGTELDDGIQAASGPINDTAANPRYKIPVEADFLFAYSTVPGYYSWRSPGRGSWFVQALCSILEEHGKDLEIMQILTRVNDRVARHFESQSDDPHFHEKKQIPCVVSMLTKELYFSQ
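Assay system – Uncleavable procaspase-7 mutant enzyme · Quantity – 2 µM procaspase-7 mutant as dispensed · Times – 1 h preincubation, 2 h reaction · Dosing – single nominal 8.5 µM compound dose, 0.8% DMSO final · Buffer or medium – Zinc-free 50 mM HEPES buffer, pH 7.4, with NaCl and Triton X-100 · Detection – Epi-absorbance of released pNA at 405 nm, two timepoints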
procasp3 activ: procaspase-3 (human) activation | P42574 | recombinant procaspase-3 D3A, Ac-DEVD-pNA absorbance 405 nm | activation, % at 8.5 µM | 0.11% of 330,000 active;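 active means activation above the mean of all tested compounds plus 3 SD, cut at about 21% in these data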;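 further: 0% = DMSO alone and 100% = DMSO wells spiked with extra 5 µM PC-3 D3A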
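System: Procaspase-3 D3A mutant. Medium: Zinc-free 300 mM NaCl, 50 mM HEPES, 0.01% Triton X-100. Schedule: 1 h preincubation plus 2 h reaction at 25 °C. Measured by: 405 nm absorbance of p-nitroaniline, reads at 0 and 120 min. Read-out: percent activation relative to control range.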
PolyA inhibitor: blocks polyadenylation in yeast reporter cells | S. cerevisiae SKY197-pL101 polyadenylation reporter, beta-gal luminescence; efflux-impaired pdr1/pdr3 knockout yeast; score 100 = 6 SD above DMSO | activity score, % at 12 µM | 0.02% of 300,000 active;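 active means lowest replicate activity score at least 50, where 100 means six control SD above control mean; inconclusive means lowest score under 50 but half or more replicates reach 50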;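 further: yeast exposed to compound for 9 h at 30 °C; higher score means more reporter readthrough which indicates perturbed polyadenylation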
* marks the source's active call; other numbers are inactive results. Sampled rows, rich in hits. Any-hit rate of the full collection: about 0.48%.

For CC1(C)Cc2c(c(N3CCOCC3)nc3sc(C(=O)Nc4ccc(Cl)cc4)c(N)c23)CO1 the results were Bfl-1 A1 inh 1, Rce1 inh inactive, procasp7 counter -21, procasp3 activ -13 and PolyA inhibitor 2.
`COc1cccc(-c2csc(N3CCN(C(=O)NC45CC6CC(CC(C6)C4)C5)CC3)n2)c1` gave Bfl-1 A1 inh 0, Rce1 inh active, procasp7 counter 1, procasp3 activ 5 and PolyA inhibitor -17.
`Cc1cccc(OCCCN2C(=O)C(=O)c3cc(C)ccc32)c1` gave Bfl-1 A1 inh 0, Rce1 inh active, procasp7 counter 6, procasp3 activ 3 and PolyA inhibitor -12.
`CCOC(=O)C1(Cc2ccc(OC)cc2)CCN(C(=O)CCc2cccnc2)CC1` gave Bfl-1 A1 inh 0, Rce1 inh inactive, procasp7 counter 1, procasp3 activ 11 and PolyA inhibitor 6.
COc1ccc(OC)c(/C=N/NC(=O)Cn2ccnc2C)c1 was read as Bfl-1 A1 inh 0, Rce1 inh active, procasp7 counter 11, procasp3 activ 2 and PolyA inhibitor 27.
For CCN(CC)S(=O)(=O)c1ccc(OCC(=O)NC2CCS(=O)(=O)C2)c([N+](=O)[O-])c1 (centres undefined) the results were Bfl-1 A1 inh 1, Rce1 inh inactive, procasp7 counter -3, procasp3 activ 0 and PolyA inhibitor inconclusive.
COc1ccc2[nH]c3c(c2c1)CCN1C(=O)C(CC(=O)NCc2cccc(C(F)(F)F)c2)C[C@H](C(=O)N(C(C)C)C(C)C)[C@@]31C (some centres undefined) was read as procasp7 counter 4 and procasp3 activ -4.
Screening O=S(=O)(c1cccc(-c2n[nH]c(=S)n2-c2ccc(OC(F)(F)F)cc2)c1)N1CCOCC1 returned Bfl-1 A1 inh 2, procasp7 counter -28 and procasp3 activ -26.
`NS(=O)(=O)c1ccc(CCNC(=O)CCCCCn2c(=S)[nH]c3ccc(Br)cc3c2=O)cc1` gave Bfl-1 A1 inh 0, Rce1 inh inactive, procasp7 counter 4, procasp3 activ 1 and PolyA inhibitor 11.
Screening Cc1nnn(-c2nonc2N)c1C(=O)N/N=C/c1cccc2ccccc12 returned Bfl-1 A1 inh 0, Rce1 inh active, procasp7 counter 5, procasp3 activ -9 and PolyA inhibitor 8.
O=C(N/N=C/c1cn(Cc2ccccc2)c2ccccc12)c1cc(O)cc(O)c1 was read as Bfl-1 A1 inh 0, Rce1 inh active and PolyA inhibitor 0.
For COc1ccc(C(C(=O)NC2CCCCC2)N(C(=O)c2snc(C(N)=O)c2N)c2ccc(OC)cc2OC)cc1 (centres undefined) the results were Bfl-1 A1 inh 0, Rce1 inh active, procasp7 counter 20, procasp3 activ -23 and PolyA inhibitor -11.
`CCOc1ccc(S(=O)(=O)N2CCC(C(=O)NC3CCCCC3)CC2)cc1` gave Bfl-1 A1 inh 1, Rce1 inh inactive, procasp7 counter -1, procasp3 activ -3 and PolyA inhibitor -13.
Screening CCOCCOC(=O)c1[nH]c2c(c1C)C(=O)CC(c1cccs1)C2 (centres undefined) returned Bfl-1 A1 inh 5.9*, Rce1 inh inactive, procasp7 counter -3, procasp3 activ -1 and PolyA inhibitor 1.
Screening COc1cccc(-c2c(C(=O)N/N=C/c3sccc3C)nnn2-c2nonc2N)c1 returned Bfl-1 A1 inh 0, Rce1 inh active, procasp7 counter 7, procasp3 activ 1 and PolyA inhibitor -8.
O=C(O)CCC(=O)c1ccc(-c2ccccc2)cc1 was read as Bfl-1 A1 inh -3, Rce1 inh active, procasp7 counter -2, procasp3 activ 0 and PolyA inhibitor 7.
Screening O=C(O)c1ccc(S(=O)(=O)Nc2cccc(CP(=O)(c3ccccc3)c3ccccc3)c2)cc1 returned Bfl-1 A1 inh 0, Rce1 inh inactive, procasp7 counter 10, procasp3 activ 5 and PolyA inhibitor 1.
`c1ccc(Nc2cccc(Nc3ccccc3)n2)cc1` gave Bfl-1 A1 inh -1, Rce1 inh active, procasp7 counter -6, procasp3 activ -10 and PolyA inhibitor -48.
`Cc1ccc(CN2CCNC(=O)C2CC(=O)NC2CCCCCC2)o1` (centres undefined) gave Bfl-1 A1 inh 0, Rce1 inh active, procasp7 counter 1, procasp3 activ -3 and PolyA inhibitor 1.
`CC1CC(C)CN(C(=O)c2ccc(-c3ccc([N+](=O)[O-])cc3)o2)C1` (centres undefined) gave Bfl-1 A1 inh 10*, Rce1 inh inactive, procasp7 counter -15, procasp3 activ -2 and PolyA inhibitor -15.
For CC(C)(C)N(Cc1ccccc1)C(=O)COC(=O)CNC(=O)c1ccco1 the results were Bfl-1 A1 inh 16*, Rce1 inh inactive, procasp7 counter 2, procasp3 activ 0 and PolyA inhibitor 8.
Cc1ccc2cc([N+](=O)[O-])ccc2n1 was read as Bfl-1 A1 inh 0, Rce1 inh inactive, procasp7 counter -4, procasp3 activ 14 and PolyA inhibitor 31.
For CN(CC(=O)O)Cc1nc2ccccc2[nH]1 the results were Bfl-1 A1 inh -1, Rce1 inh inactive, procasp7 counter -1, procasp3 activ -3 and PolyA inhibitor -4.
`COc1ccccc1-n1ccnc(SCC(=O)NCCc2ccccc2)c1=O` gave Bfl-1 A1 inh -1, Rce1 inh inactive, procasp7 counter 4, procasp3 activ 3 and PolyA inhibitor 8.
For CCOC(=O)c1c(C)n(C)c2c(C)cc(O)c(OC(=O)CC)c12 the results were Bfl-1 A1 inh 0, Rce1 inh inactive, procasp7 counter -13, procasp3 activ 0 and PolyA inhibitor -19.
`O=C(c1ccc(-c2ccc([N+](=O)[O-])cc2)o1)N1CCCCC1` gave Bfl-1 A1 inh 0, Rce1 inh inactive, procasp7 counter 2, procasp3 activ -8 and PolyA inhibitor -2.
Screening COc1cc(C(=O)OCC(=O)Nc2ccc(SC(F)F)cc2)cc(OC)c1OC returned Bfl-1 A1 inh 1, Rce1 inh active, procasp7 counter -4, procasp3 activ -1 and PolyA inhibitor -14.
For COC(=O)c1nc(N)sc1-c1ccc(Cl)c(Cl)c1 the results were Bfl-1 A1 inh -1, Rce1 inh active, procasp7 counter 7, procasp3 activ -1 and PolyA inhibitor -20.
